From ChEMBL document CHEMBL1165914, “Characterization of 4-methyl-2-oxo-1,2-dihydroquinolin-6-yl acetate as an effective antiplatelet agent” (2010)
Calls of active or inactive are those of the source. No cut-off for these calls is given here.

How the values were obtained:
Homo sapiens [1] = species: Homo sapiens; test: Inhibition of human platelet CRTAase assessed as inhibition of acetylation of glutathione S-transferase; parameters: concentration or dose not given beside the values; details: concentration not given here
Procedure, shortened: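 Platelet lysate as enzyme source. Acetoxy substrate preincubated with CRTAase and GST in potassium phosphate buffer pH 6.5, 37 °C, 10 min; GSH and CDNB then added and absorbance read at 340 nm. Activity unit is % inhibition of GST activity; mean of five observations.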

Homo sapiens [2] = species: Homo sapiens; test: Activation of human platelet NOS assessed as increase in nitric oxide level by flow cytometry
Procedure, shortened: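 Platelets incubated with compounds, then intracellular NO measured by flow cytometry following the Imrich and Kobzik method.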

Platelet [3] = test: Antiplatelet activity in human platelet rich plasma assessed as inhibition of ADP-induced platelet aggregation measured for 6 mins by aggregometry; type: functional
Rattus norvegicus [4] = test: Ex vivo antiplatelet activity in Sprague-Dawley rat platelets assessed as inhibition of arachidonic acid-induced platelet aggregation at 133 umole/kg, po after 24 hrs by aggregometry; type: functional, organism-based
Procedure, shortened: (§1)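 Rats dosed orally and killed 24 h later. Blood taken by cardiac puncture and centrifuged as for PRP/PPP preparation (180g 10 min; 2500g 10 min). ADP- or AA-induced aggregation then measured by light-transmittance aggregometry.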

Rattus norvegicus [5] = test: Ex vivo antiplatelet activity in Sprague-Dawley rat platelets assessed as inhibition of ADP-induced platelet aggregation at 133 umole/kg, po after 24 hrs by aggregometry; type: functional, organism-based; procedure, shortened: as §1
Rattus norvegicus [6] = test: Inhibition of COX1 in po dosed Sprague-Dawley rat after 24 hrs by ELISA; type: functional, organism-based
Platelet [7] = test: Antiplatelet activity in human platelet rich plasma assessed as inhibition of arachidonic acid-induced platelet aggregation measured for 6 mins by aggregometry; type: functional
Rattus norvegicus [8] = test: Inhibition of COX1 in po dosed Sprague-Dawley rat after 24 hrs by ELISA relative to control; type: functional

SMILES	inhibition (Homo sapiens [1]) [%]	inhibition (Platelet [3])	other results
CC(=O)Oc1ccc2c(C)cc(=O)[nH]c2c1	13.2	Active	Activity (Homo sapiens [2]): Active
CC(=O)Oc1ccccc1C(=O)O			inhibition (Rattus norvegicus [4]): Active; inhibition (Rattus norvegicus [5]): Active; inhibition (Rattus norvegicus [6]): Active
CCCCCCc1c(C)c2cccc(OC(C)=O)c2[nH]c1=O	0		
CC(=O)Oc1cc(=O)[nH]c2ccccc12	0		
Cc1cc(=O)[nH]c2ccc(O)cc12	0		inhibition (Rattus norvegicus [4]): inactive; inhibition (Rattus norvegicus [5]): inactive; inhibition (Rattus norvegicus [6]): inactive
CCOC(=O)COc1cc(C)c2ccc(OC(C)=O)cc2n1	13.2	inactive	
CCCCCCc1c(C)c2ccc(OC(C)=O)cc2[nH]c1=O	2		
CCOC(=O)COc1cc(C)c2cc(OC(C)=O)ccc2n1	28.6	inactive	

Continued, in another order:

inhibition (Homo sapiens [1]) [%]	SMILES	inhibition (Platelet [3])	other results
12	CC(=O)Oc1cccc2c(C)cc(=O)[nH]c12	Active	Activity (Homo sapiens [2]): Active
10	CCOC(=O)Cn1c(=O)cc(C)c2ccc(OC(C)=O)cc21	Active	
31	CC(=O)Oc1ccc2[nH]c(=O)cc(C)c2c1	Active	Activity (Homo sapiens [2]): Active; inhibition (Platelet [7]): Active; inhibition (Rattus norvegicus [4]): Active; inhibition (Rattus norvegicus [5]): Active; fold change (FC) (Rattus norvegicus [8]): 3.5
7	CCCCCCc1c(C)c2cc(OC(C)=O)ccc2[nH]c1=O		
26	CCc1c(C)c2cc(OC(C)=O)ccc2[nH]c1=O		
11.5	CCc1c(C)c2cccc(OC(C)=O)c2[nH]c1=O		
13	CCc1c(C)c2ccc(OC(C)=O)cc2[nH]c1=O		
23	CCOC(=O)Cn1c(=O)cc(C)c2cc(OC(C)=O)ccc21	Active	
